This passage reports inhibition of growth, IC50 and Activity results from ChEMBL document CHEMBL2040844, “Anthranilic acid-based diamides derivatives incorporating aryl-isoxazoline pharmacophore as potential anticancer agents: design, synthesis and biological evaluation” (Eur J Med Chem, 2012).

pIC50: −log10 of the molar value.

Test [1] deals with HepG2. Put plainly: Growth inhibition of human HepG2 cells at 40 ug/ml after 72 hrs by MTT assay. In kind it is functional. Particulars: HepG2, 72 h, read-out: GI. A digest of the protocol:
(§1)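 Single-concentration screen at 40 µg/mL, reported as % cell growth inhibition. Cells were seeded at 2 × 10⁴ per well, grown to subconfluence, then treated for 72 h at 37 °C in humidified 5% CO₂. MTT was added for 4 h, formazan was dissolved in DMSO, and absorbance was read at 570 nm. Triplicate wells, three independent experiments; 5-FU served as positive control.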
Background: Tetrazolium dyes change colour on reduction, which living cells bring about.

Test [2] deals with SGC-7901. Put plainly: Growth inhibition of human SGC7901 cells at 40 ug/ml after 72 hrs by MTT assay. In kind it is functional. Particulars: SGC-7901, 72 h, read-out: GI. The essentials: as §1
For test [3], the system named is BGC-823. Briefly: Growth inhibition of human BGC823 cells at 40 ug/ml after 72 hrs by MTT assay. In kind it is functional. Particulars: BGC-823, 72 h, read-out: GI. The essentials:
as §1

The subject of test [4] is NCI-H460. Put plainly: Growth inhibition of human NCI-H460 cells at 40 ug/ml after 72 hrs by MTT assay. In kind it is functional. Particulars: NCI-H460, 72 h, read-out: GI. The essentials:
as §1

Test [5] deals with MCF7. Briefly: Growth inhibition of human MCF7 cells at 40 ug/ml after 72 hrs by MTT assay. In kind it is functional. Particulars: MCF7, 72 h, read-out: GI. A digest of the protocol:
as §1

For test [6], the system named is HepG2. Briefly: Cytotoxicity against human HepG2 cells after 72 hrs by MTT assay. In kind it is functional, cell-based. Particulars: for pIC50: HepG2, 72 h. A digest of the protocol:
(§2)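 MTT assay. Cells were seeded at 2 × 10⁴ per well, grown to subconfluence, then exposed to serial dilutions of compound in test medium for 72 h at 37 °C in humidified 5% CO₂. MTT was added for 4 h, formazan was dissolved in DMSO, and absorbance was read at 570 nm. IC50 values were derived from dose-response. Triplicate wells, three independent experiments; 5-FU served as positive control.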

The test system of test [7] is SGC-7901. Briefly: Cytotoxicity against human SGC7901 cells after 72 hrs by MTT assay. In kind it is functional, cell-based. The conditions noted are these: SGC-7901, 72 h. A digest of the protocol:
as §2

The subject of test [8] is BGC-823. Briefly: Cytotoxicity against human BGC823 cells after 72 hrs by MTT assay. In kind it is functional, cell-based. Particulars: for pIC50: BGC-823, 72 h. The essentials:
as §2

For test [9], the system named is NCI-H460. Briefly: Cytotoxicity against human NCI-H460 cells after 72 hrs by MTT assay. In kind it is functional, cell-based. The conditions noted are these: NCI-H460, 72 h. The essentials: as §2
Test [10] deals with MCF7. Briefly: Cytotoxicity against human MCF7 cells after 72 hrs by MTT assay. In kind it is functional, cell-based. The conditions noted are these: MCF7, 72 h. The essentials: as §2

Turning to `CCCNC(=O)c1cc(Cl)cc(C)c1NC(=O)C1CC(c2cc(OC)c(OC)c(OC)c2)=NO1` (configuration not stated), the inhibition of growth at 40 µg/mL came out at 21.1% in the test on HepG2 [1]; 15.4% in the test on SGC-7901 [2]; 28% with BGC-823 [3]; 9.5% in the test with NCI-H460 [4]; 29.1% in the test with MCF7 [5]. Moreover, the pIC50 in the test with HepG2 [6], with SGC-7901 [7], in the test with BGC-823 [8], in the test on NCI-H460 [9] and in the test with MCF7 [10] was under 4.00 in each case.

As for `COc1cc(C2=NOC(C(=O)Nc3c(C)cc(Cl)cc3C(=O)NC3CCCCC3)C2)cc(OC)c1OC` (configuration not stated), the inhibition of growth at 40 µg/mL is 64% in the test with HepG2 [1]; 60.2% in the test with SGC-7901 [2]; 69.7% in the test on BGC-823 [3]; 74% in the test with NCI-H460 [4]; 62.7% in the test on MCF7 [5]. The Activity entry in the test with HepG2 [6] and in the test with BGC-823 [8] was “Dose-dependent effect” in each case. In addition, the pIC50 in the test with HepG2 [6] was 4.46; with SGC-7901 [7], 4.43; in the test on BGC-823 [8], 4.63; in the test on NCI-H460 [9] it was 4.61; in the test on MCF7 [10], 4.65.

In the case of `CCN(CC)C(=O)c1cc(Cl)cc(C)c1NC(=O)C1CC(c2ccc(F)cc2)=NO1` (configuration not stated), the inhibition of growth at 40 µg/mL in the test with HepG2 [1] came to 18.2%; in the test on SGC-7901 [2], 15.8%; in the test on BGC-823 [3], 36.4%; in the test with NCI-H460 [4], 10%; in the test with MCF7 [5], 14.4%. Besides, the pIC50 in the test on HepG2 [6], in the test on SGC-7901 [7], with BGC-823 [8], in the test on NCI-H460 [9] and in the test on MCF7 [10] was under 4.00 each time.

With `CNC(=O)c1cc(Cl)cc(C)c1NC(=O)C1CC(c2cc(OC)c(OC)c(OC)c2)=NO1` (configuration not stated), the inhibition of growth at 40 µg/mL came to 30.6% in the test with HepG2 [1]; 27.3% in the test with SGC-7901 [2]; 34.1% in the test on BGC-823 [3]; 5.5% in the test with NCI-H460 [4]; 26.1% in the test with MCF7 [5]. For the same compound, the pIC50 in the test on HepG2 [6] is 4.17; in the test on SGC-7901 [7], 4.18; with BGC-823 [8], 4.27; in the test with NCI-H460 [9] it was under 4.00; in the test with MCF7 [10] it was under 4.00.

Broadly, the pIC50 is the negative decadic logarithm of the IC50, by convention in mol/L.
